Source: PubChem
An excerpt weighted towards active compounds, which were near 5.8% of everything screened.
GASC1 inh – inhibitors of GASC-1 (KDM4C) histone demethylase, primary screen, biochemical, single concentration HTS; inhibition, % at 12.5 µM; GST-KDM4C 2-372, H3K9me3 peptide, LANCE TR-FRET; 96,000 compounds, 0.15% hits;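 active means mean replicate inhibition above about 25%, with at least 55% of replicates also reaching it, limit read from the data, passing the limit was not always enough; inconclusive means only one of those two conditions met; inactive means neither condition met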
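Compound: one test concentration per compound; Material: GST-GASC-1 enzyme fragment 2-372; Amount: GASC-1 enzyme at 10 nM final in reaction; Also added: H3K9me3 peptide substrate, Fe(II), 2-oxoglutarate; Technique: LANCE TR-FRET; Times: 30 min demethylation and 1 h detection at room temperature.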
Pf Dd2 growth – P. falciparum Dd2 growth inhibitors, primary screen, SYBR Green fluorescence, single dose replicates. 72 h; hits give low values. activity change, % at 10 µM. 94,000 compounds, 2.3% hits. AID 1159554, 2015; in the data active means activity change below about -80%; inconclusive means no clear call, values can overlap the other calls
IDH1 mut inh – inhibitors of IDH1 R132H reductase, primary screen, biochemical, plate reader, single point | Isocitrate dehydrogenase [NADP] cytoplasmic (Homo sapiens), O75874 | diaphorase/resazurin fluorescence, 60 min | inhibition, % at 10 µM | 70,000 compounds, 0.18% hits | AID 624101, 2012; in the data active means inhibition above about 34%; inconclusive means no clear call, values can overlap the other calls; inactive means below about 11%;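 further: 0% = DMSO and 100% = no enzyme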
Target sequence (O75874 whole entry R132H): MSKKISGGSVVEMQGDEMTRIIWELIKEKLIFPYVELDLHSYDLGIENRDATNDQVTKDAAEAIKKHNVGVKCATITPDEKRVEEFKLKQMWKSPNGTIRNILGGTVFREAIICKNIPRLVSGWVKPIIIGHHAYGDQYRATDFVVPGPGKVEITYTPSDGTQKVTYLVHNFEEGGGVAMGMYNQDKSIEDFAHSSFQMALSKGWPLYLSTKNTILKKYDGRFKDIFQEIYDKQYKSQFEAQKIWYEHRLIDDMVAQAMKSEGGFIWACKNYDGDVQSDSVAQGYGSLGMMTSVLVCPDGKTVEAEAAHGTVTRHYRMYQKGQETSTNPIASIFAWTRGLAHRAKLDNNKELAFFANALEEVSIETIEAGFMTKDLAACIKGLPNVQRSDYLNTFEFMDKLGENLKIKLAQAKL
T cruzi growth-1 – T. cruzi intracellular proliferation inhibitors, primary screen, cell-based, beta-gal Tulahuen parasites, NIH3T3 host, luminescence | T. cruzi beta-gal in NIH3T3, GalScreen luminescence, 90 h | inhibition, % at 8.34 µM | 77,000 compounds, 5.9% hits | AID 624255, 2012;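 active means mean inhibition above about 93%, with at least 55% of replicates each passing it, limit read from the data, passing the limit was not always enough; inconclusive means only one of those two conditions holds; inactive means neither condition holds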
T cruzi growth-2 – T. cruzi intracellular proliferation inhibitors, confirmation, cell-based, NIH3T3 host, beta-gal parasite, luminescence, cherry-pick. 5,600 compounds, 72% hits. T. cruzi beta-gal in NIH3T3, GalScreen luminescence, 90 h. shares compounds with T cruzi growth-1. inhibition, % at 8.35 µM;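 active means mean replicate inhibition above about 95% and at least 55% of replicates individually reaching it, limit read from the data; inconclusive means only one of the two criteria is met; inactive means neither criterion is met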
T cruzi growth-3 – inhibitors of intracellular T. cruzi replication, confirmation, NIH3T3 host cells, beta-gal parasites, cherry-pick, set 2; AID 651740, 2012; T. cruzi beta-gal in NIH3T3, GalScreen luminescence, 90 h; inhibition, % at 2.09 µM; 5,600 compounds, 21% hits; shares compounds with T cruzi growth-1;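 active means mean inhibition above about 95%, with at least 55% of replicates also reaching it, limit read from the data; inconclusive means meets just one of the two conditions; inactive means meets neither condition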;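 further: plate controls were neutral control median for no effect and positive control median for full effect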
NIH3T3 tox – cytotoxicity in mouse NIH/3T3 fibroblasts, confirmation, cytotoxicity control for T. cruzi proliferation inhibitor project, cell-based, cherry-pick, single point; shares compounds with T cruzi growth-1; NIH/3T3 viability, CellTiter-Glo ATP luminescence, 90 h; cytotoxicity (signal decrease), % at 8.35 µM; 5,600 compounds, 14% hits; AID 651742, 2012;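 active means mean signal decrease across replicates above about 35% based on untreated-well scatter, with enough replicates individually passing, limit read from the data; inconclusive means no rule stated though some were filed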;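 further: 0% = median of neutral control wells and 100% = median of positive control wells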
NIH3T3 tox 2 – NIH/3T3 fibroblast cytotoxicity, confirmation, cytotoxicity control, cell-based, cherry-pick, single point, set 2; shares compounds with T cruzi growth-1; NIH/3T3 viability, CellTiter-Glo ATP luminescence, 90 h; inhibition, % at 24.9 µM; 5,600 compounds, 56% hits; AID 651744, 2012;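 active means mean loss of cell viability signal at or above a set limit, and enough replicates individually reaching it; inconclusive means meets only the mean limit or only the replicate share; inactive means meets neither condition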;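 further: 0% = median of neutral control wells and 100% = median of positive control wells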
Numbers without * were called inactive; ? = inconclusive; / = no result given.

SMILES	GASC1 inh	Pf Dd2 growth	IDH1 mut inh	T cruzi growth-1	T cruzi growth-2	T cruzi growth-3	NIH3T3 tox	NIH3T3 tox 2
O=c1cc(-c2ccc3ccccc3c2)[nH][nH]1	/	/	-1.3	/	/	/	/	/
COCC(=O)N1CCCCN2[C@H](CO)[C@@H](c3ccc(C#Cc4ccc(OC)cc4)cc3)[C@@H]2C1	-0.4	-14.3	/	107.6*	?	5.6	17.5	86.1*
C[C@@H]1CN([C@@H](C)CO)C(=O)c2cc(NC(=O)NC3CCCCC3)ccc2O[C@H]1CN(C)Cc1ccc(Cl)c(Cl)c1	0.2	3.0	5.6	?	110.5*	43.1	8.2	3.1
C[C@@H]1CCCCO[C@@H](CN(C)CC2CCCCC2)[C@H](C)CN([C@@H](C)CO)C(=O)c2cc(NC(=O)Nc3ccc(F)cc3)ccc2O1	3.3	-74.0	/	113.7*	99.0*	77.1	20.5	106.2*
Cc1ccc(NC(=O)COc2ccccc2Cl)c([N+](=O)[O-])c1	/	/	-0.3	/	/	/	/	/
O=S(=O)(Cc1ccccc1)N1CCCCN2[C@H](C1)[C@H](c1ccc(-c3ccncc3)cc1)[C@@H]2CO	0.5	-21.9	/	-25.9	/	/	/	/
COc1ccc(CN(C)C[C@@H]2OCCCC[C@H](C)Oc3ccc(NC(=O)c4ccccc4)cc3C(=O)N([C@H](C)CO)C[C@@H]2C)cc1	-2.5	-36.4	/	60.9	/	/	/	/
CN(C)C(=O)c1cccc(-c2ccc3c(c2)[C@H]2[C@H](CCN2C(=O)c2cccc(F)c2)[C@@H](CO)N3C)c1	2.8	-12.6	/	98.7*	103.4*	41.5	4.7	8.4
COc1ccc(NC(=O)Nc2ccc3c(c2)C(=O)N([C@H](C)CO)C[C@@H](C)[C@H](CN(C)Cc2ccc4c(c2)OCO4)OCCCC[C@@H](C)O3)cc1	-1.1	-82.9*	/	101.3*	92.6	94.5	?	106.4*
O=C(COc1ccc2cc(Br)ccc2c1)Nc1cccc([N+](=O)[O-])c1	/	/	0.3	/	/	/	/	/
CO[C@@H]1CN(C)C(=O)c2cc(NC(=O)c3ccccc3F)ccc2OC[C@H](C)N(C(=O)c2ccccc2F)C[C@@H]1C	0.6	-83.0*	0.3	102.2*	76.3	-3.6	-7.9	39.8*
O=C(NCc1ccco1)c1cccc(NC(=O)c2ccc(Br)cc2)c1	/	/	-0.2	/	/	/	/	/
C[C@@H]1CN([C@H](C)CO)C(=O)c2ccccc2-c2ccccc2CO[C@H]1CN(C)S(=O)(=O)c1cccc(C#N)c1	-1.2	-56.3	/	?	47.5	28.0	5.0	22.4
COc1cccc(C2CC(=O)NC(SCC(=O)Nc3ccccc3Cl)=C2C#N)c1OC (stereo unspecified)	/	/	-0.1	/	/	/	/	/
O=C(C1CCCC1)N1CCCCN2[C@H](CO)[C@H](c3ccc(C#CC4CC4)cc3)[C@@H]2C1	/	-8.2	/	120.0*	116.8*	95.8*	40.1*	16.5
C[C@H]1CN([C@@H](C)CO)C(=O)c2cc(/C=C/c3ccccc3)cnc2O[C@@H]1CN(C)C(=O)C1CCC1	-2.3	-70.3	0.1	?	?	28.2	4.8	18.5
N#C[C@@H]1[C@@H](c2ccc(C#Cc3cccc(F)c3)cc2)[C@@H](CO)N1C(=O)C1CC1	0.1	-7.7	/	88.9	/	/	/	/
CCN1[C@@H]2Cn3c(ccc(C4=CCCC4)c3=O)[C@H]1[C@@H](C(=O)NCc1ccccn1)[C@@H]2CO	0.5	-3.8	/	98.8*	8.8	-9.2	-13.6	-7.0
COc1ccc(S(=O)(=O)Nc2ccc3c(c2)C(=O)N([C@H](C)CO)C[C@H](C)[C@@H](CN(C)CC2CCCCC2)OCCCC[C@H](C)O3)cc1	-0.5	-29.5	-0.6	?	104.0*	67.4	19.4	81.5*
COc1ccc(NC(=O)Nc2ccc3c(c2)C(=O)N([C@H](C)CO)C[C@@H](C)[C@@H](CN(C)Cc2ccccc2)OCCCC[C@H](C)O3)cc1	2.0	-62.2	0.8	103.0*	107.7*	68.4	-3.3	59.5*
O=C(Cn1c2ccccc2n2nc(-c3cccs3)nc12)c1ccc(Cl)cc1	/	/	-0.5	/	/	/	/	/
O=C(C[C@@H]1CC[C@H]2[C@@H](COC[C@H](O)CN2Cc2cccc(C(F)(F)F)c2)O1)NCc1ccc(Cl)cc1	0.2	-21.2	/	125.2*	110.3*	22.0	2.5	27.9*
OC[C@@H]1[C@@H](c2ccc(/C=C/c3ccccc3)cc2)[C@H]2CN(Cc3cccnc3)CCCCN12	-0.6	-75.8	/	86.5	/	/	/	/
O=C(CCn1cnc2ccccc2c1=O)Nc1ccccc1Br	/	/	0.7	/	/	/	/	/
C[C@H](CO)N1C[C@H](C)[C@H](CN(C)Cc2ccc(Oc3ccccc3)cc2)Oc2c(NC(=O)Nc3ccc(C(F)(F)F)cc3)cccc2C1=O	-1.3	-49.7	/	122.4*	103.0*	108.2*	8.4	105.6*
SMILES	GASC1 inh	Pf Dd2 growth	IDH1 mut inh	T cruzi growth-1	T cruzi growth-2	T cruzi growth-3	NIH3T3 tox	NIH3T3 tox 2
Cc1cc(OCC(=O)Nc2ccccc2C(=O)N2CCCCC2)c(C)cc1Br	/	/	1.0	/	/	/	/	/
C[C@@H]1CN([C@H](C)CO)C(=O)CCCn2nncc2CO[C@H]1CN(C)Cc1ccc(C(=O)Nc2ccccc2N)cc1	-1.3	-21.0	/	109.1*	101.4*	92.6	12.6	30.7*
C[C@H](CO)N1C[C@H](C)[C@@H](CN(C)Cc2ccc(-c3ccccc3)cc2)Oc2ncc(C#CCN(C)C)cc2C1=O	4.8	/	/	?	108.0*	81.7	33.1	103.6*
C[C@@H]1CN([C@H](C)CO)C(=O)c2cc(NC(=O)Nc3ccc(C(F)(F)F)cc3)ccc2O[C@@H](C)CCCCO[C@@H]1CN(C)CC1CCCCC1	-4.2	-63.6	-2.6	?	?	111.6*	117.8*	104.9*
C[C@H](CO)N1C[C@H](C)[C@@H](CN(C)Cc2ccc(C(F)(F)F)cc2)OCCCC[C@H](C)Oc2ccc(NC(=O)Nc3ccc(F)cc3)cc2C1=O	-0.4	-10.9	/	?	94.6	110.0*	10.1	12.9
O=C(c1ccc2c(c1)OCO2)N1CCCCN2[C@H](C1)[C@@H](c1ccc(-c3ccccc3)cc1)[C@@H]2CO	-0.5	3.3	/	87.5	/	/	/	/
